Series [1] deals with T1, Substance-K receptor (Oryctolagus cuniculus, UniProt P79218).
T1 sequence (P79218 whole entry): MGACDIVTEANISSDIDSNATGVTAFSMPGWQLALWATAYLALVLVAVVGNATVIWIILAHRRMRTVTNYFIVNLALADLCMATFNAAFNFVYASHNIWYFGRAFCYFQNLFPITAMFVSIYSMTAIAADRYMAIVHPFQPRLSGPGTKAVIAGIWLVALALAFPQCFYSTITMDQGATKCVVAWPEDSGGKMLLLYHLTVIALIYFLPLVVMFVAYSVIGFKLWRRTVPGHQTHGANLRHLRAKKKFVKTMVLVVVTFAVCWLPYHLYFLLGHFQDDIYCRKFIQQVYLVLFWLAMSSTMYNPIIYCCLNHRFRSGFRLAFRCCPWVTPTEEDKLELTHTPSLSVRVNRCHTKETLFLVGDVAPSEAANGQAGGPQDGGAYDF
The series can be described thus: Tested for antagonist activity against NK-2 receptor in rabbit pulmonary artery by using Neurokinin A as agonist. In kind it is functional. As to conditions: read-out: pA2 (converted). The method in brief: (§1)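 Isolated-organ contractile bioassays: SP on rabbit vena cava (NK-1), neurokinin A on rabbit pulmonary artery (NK-2), neurokinin B on rat portal vein (NK-3); antagonist apparent affinity expressed as pA2 by Schild plot.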

The nature of series [2]: Solubility was evaluated. In kind it is physicochemical.
For series [3], the system named is Mus musculus. The series is described as follows: Tested for antinociceptive activity against mouse hotplate test for 60 min after oral administration of 40 mg/kg. In kind it is functional. The method in brief:
(§2)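 Male CD1 mice (25-30 g) on a 55 ± 0.2 °C plate; forepaw-licking latency measured 60 min after oral 40 mg/kg given in water (soluble) or 0.2% hydroxypropylcellulose (insoluble); % increase of reaction time versus vehicle controls; groups of 12 animals; Dunnett t-test.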

For series [4], the target named is T2, Neuromedin-K receptor (Rattus norvegicus, UniProt P16177).
T2 sequence (P16177 whole entry): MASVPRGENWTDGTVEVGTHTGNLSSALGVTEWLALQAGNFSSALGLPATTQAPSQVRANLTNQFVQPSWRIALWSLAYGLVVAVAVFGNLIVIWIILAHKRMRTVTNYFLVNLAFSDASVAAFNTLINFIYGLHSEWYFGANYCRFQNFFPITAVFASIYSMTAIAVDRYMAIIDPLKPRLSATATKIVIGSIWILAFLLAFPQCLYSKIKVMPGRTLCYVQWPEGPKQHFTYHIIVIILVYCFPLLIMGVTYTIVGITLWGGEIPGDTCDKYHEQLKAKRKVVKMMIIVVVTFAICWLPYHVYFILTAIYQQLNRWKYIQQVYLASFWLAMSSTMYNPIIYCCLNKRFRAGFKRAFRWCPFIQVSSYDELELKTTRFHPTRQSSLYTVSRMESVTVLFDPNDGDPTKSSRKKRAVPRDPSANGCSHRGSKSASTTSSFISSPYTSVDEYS
The series is described as follows: Tested for antagonist activity against NK-3 receptor in rat portal vein by using Neurokinin B as agonist. The note with it: read-out: pA2 (converted). In kind it is functional. The procedure, abridged: as §1

The target of series [5] is T3, Substance-K receptor (Rattus norvegicus, UniProt P16610).
T3 sequence (P16610 whole entry): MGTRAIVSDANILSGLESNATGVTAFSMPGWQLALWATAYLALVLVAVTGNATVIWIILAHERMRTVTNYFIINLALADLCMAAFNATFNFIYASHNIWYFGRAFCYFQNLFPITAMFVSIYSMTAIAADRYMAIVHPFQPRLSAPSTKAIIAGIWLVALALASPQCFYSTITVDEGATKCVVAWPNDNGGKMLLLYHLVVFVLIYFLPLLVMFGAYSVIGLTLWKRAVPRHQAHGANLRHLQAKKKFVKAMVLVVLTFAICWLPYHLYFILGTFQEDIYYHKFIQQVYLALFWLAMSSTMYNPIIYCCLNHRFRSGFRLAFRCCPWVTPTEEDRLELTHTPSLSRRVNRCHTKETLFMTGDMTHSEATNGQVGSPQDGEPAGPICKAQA
The series can be described thus: Tested for binding affinity against rat NK-2 receptor transfected on CHO cells using [125I]-His] NKA as radioligand. In kind it is cell-based.

For series [6], the target named is T4, Substance-K receptor (Homo sapiens, UniProt P21452).
T4 sequence (P21452 whole entry): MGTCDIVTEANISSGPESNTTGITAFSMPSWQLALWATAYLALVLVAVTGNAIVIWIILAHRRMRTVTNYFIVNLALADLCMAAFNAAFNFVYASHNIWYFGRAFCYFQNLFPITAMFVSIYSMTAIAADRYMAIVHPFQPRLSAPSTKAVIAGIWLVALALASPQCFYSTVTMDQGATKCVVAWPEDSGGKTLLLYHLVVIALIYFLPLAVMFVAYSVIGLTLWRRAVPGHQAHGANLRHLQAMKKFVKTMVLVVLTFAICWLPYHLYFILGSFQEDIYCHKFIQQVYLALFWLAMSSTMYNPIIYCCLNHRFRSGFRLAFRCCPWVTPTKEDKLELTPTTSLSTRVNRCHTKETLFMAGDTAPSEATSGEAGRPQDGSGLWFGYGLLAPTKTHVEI
The series can be described thus: Tested for binding affinity against human NK-2 receptor transfected on CHO cells using [125I]-His] NKA as radioligand. In kind it is cell-based.

Series [7] deals with Mus musculus. The series can be described thus: Tested for antinociceptive activity against mouse hotplate test for 10 min after intravenous injection at 0.5 mg/kg.
In series [8] the target is Substance-P receptor (Homo sapiens, UniProt P25103). The series can be described thus: Tested for binding affinity against human NK-1 receptor transfected on CHO cells using [125I]-Tyr] SP as radioligand. In kind it is cell-based.
In series [9] the test system is Mus musculus. The series can be described thus: Tested for antinociceptive activity in hot plate test at 10 min after 0.5 mg/kg intravenous administration in mouse; insoluble. More on the design: dose 0.5 mg/kg. In kind it is functional, organism-based. As to conditions: at 0.5 mg/kg. In general terms: Hot-plate and tail-flick tests time the reaction to a heat stimulus.

Series [10] deals with Substance-P receptor (Rattus norvegicus, UniProt P14600). The series can be described thus: Tested for the binding affinity against rat neurokinin-1 (NK-1) receptor transfected on CHO cells using [125I]-Tyr] SP as radioligand. In kind it is cell-based.
The target in series [11] is Substance-P receptor (Oryctolagus cuniculus). The series is described as follows: Tested for antagonist activity against NK1 receptor in rabbit vena cava by using substance P (SP) as agonist. As to conditions: read-out: pA2 (converted).
For series [12], the species on record is Mus musculus. The series is described as follows: Binding affinity by displacement of tritiated substance P from its binding sites on membrane preparations from mouse brain.
Series [13] has as its system Mus musculus. The series can be described thus: Tested for antinociceptive activity in hot plate test at 60 min after 40 mg/kg oral administration in mouse; insoluble. In kind it is functional, organism-based. Also noted: dose 40 mg/kg. As to conditions: at 40 mg/kg. The method in brief: as §2
For series [14], the species on record is Rattus norvegicus. The series can be described thus: Binding affinity by displacement of tritiated substance P from its binding sites on membrane preparations from rat brain.
Series [15] has as its target T3, Substance-K receptor. The series is described as follows: Tested for the binding affinity against rat neurokinin-2 (NK-2) receptor transfected on CHO cells using [125I]-His] NKA as radioligand. In kind it is cell-based.

The results in this text go back to ChEMBL document CHEMBL1126707, “Tetrapeptide tachykinin antagonists: synthesis and modulation of the physicochemical and pharmacological properties of a new series of partially cyclic analogs” (J Med Chem, 1993).

Molecules are shown by their SMILES. Bounds are passed on as bounds.

Sequence of Substance-P receptor (Homo sapiens, UniProt P25103) (P25103 whole entry): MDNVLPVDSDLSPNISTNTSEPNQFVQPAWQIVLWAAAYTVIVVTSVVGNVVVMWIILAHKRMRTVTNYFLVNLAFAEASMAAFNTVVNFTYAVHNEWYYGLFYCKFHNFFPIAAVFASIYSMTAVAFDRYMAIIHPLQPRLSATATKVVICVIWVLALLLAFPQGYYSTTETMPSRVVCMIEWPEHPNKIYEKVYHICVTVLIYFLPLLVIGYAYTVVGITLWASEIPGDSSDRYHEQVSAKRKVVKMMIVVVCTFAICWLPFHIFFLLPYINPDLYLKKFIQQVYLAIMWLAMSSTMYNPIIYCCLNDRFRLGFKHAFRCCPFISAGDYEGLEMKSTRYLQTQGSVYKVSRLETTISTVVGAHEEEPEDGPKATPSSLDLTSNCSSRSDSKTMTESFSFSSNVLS
Sequence of Substance-P receptor (Rattus norvegicus, UniProt P14600) (P14600 whole entry): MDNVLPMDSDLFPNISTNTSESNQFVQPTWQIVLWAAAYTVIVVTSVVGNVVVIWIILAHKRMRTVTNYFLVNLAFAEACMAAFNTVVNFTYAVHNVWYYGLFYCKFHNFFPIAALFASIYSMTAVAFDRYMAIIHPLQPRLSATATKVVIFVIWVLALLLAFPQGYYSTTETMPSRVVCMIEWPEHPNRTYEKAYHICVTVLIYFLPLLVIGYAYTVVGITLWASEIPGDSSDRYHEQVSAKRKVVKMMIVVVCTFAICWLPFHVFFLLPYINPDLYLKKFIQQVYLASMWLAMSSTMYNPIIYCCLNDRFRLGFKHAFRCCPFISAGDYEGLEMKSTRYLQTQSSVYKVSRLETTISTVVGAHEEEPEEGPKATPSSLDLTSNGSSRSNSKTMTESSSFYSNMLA

On to `CN(Cc1ccccc1)C(=O)[C@H](Cc1ccccc1)NC(=O)[C@@H](Cc1cn(C)c2ccccc12)NC(=O)C[C@@H]1NC(=O)[C@@H]2C3CCC(CC3)N2C1=O`, for which the results for the Kb in series [1] and in series [4] were 10000 nM and 7940 nM, respectively. The compound also yielded a solubility in series [2] below 10 µg/mL. Besides, the Increase in series [3] was 10%; in series [7] it was 17%. Also, the concentration for half-maximal inhibition (IC50) in series [5] amounted to 489 nM; in [6] it was 79 nM.

In the case of `CC(=O)N[C@H](C(=O)N[C@H](Cc1cn(C=O)c2ccccc12)C(=O)N[C@@H](Cc1ccccc1)C(=O)N(C)Cc1ccccc1)C(C)O` (stereo partly drawn), the IC50 stood at 6 nM in series [8], 3400 nM in series [10], 824 nM in series [15] and 99 nM in [6]. Further, the figures for the Kb in [1], in series [4] and in [11] were 3980 nM, 1580 nM and 79.4 nM, respectively. Besides, the Increase entry in series [9] and in series [13] was “Insoluble” in each case. The inhibition constant Ki in series [12] and in series [14] was 320 nM throughout.

In general, solubility refers to the dissolved amount per volume that the medium holds. What is called IC50 is the concentration at which inhibition is half-maximal. Read a low IC50 as greater potency. For orientation: Ki means the equilibrium dissociation constant of an inhibitor or competing ligand from its target.
